# Measured values: ChEMBL document CHEMBL4689842, “EUbOPEN Chemogenomics Library wave 1” (2021)
# “And” between values parts separate entries of the source, which are not always exact repeats. Equal values may be shown once.
# Tested on: HEK-293T
# Assay: Multiplex assay against HEK293T;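 for Population Tubulin-Different-Phenotype (%): share of the cells with healthy nuclei that show this phenotype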
# Assay type: toxicity, cell-based
# Conditions: human
# In short: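 Live cells were stained at seeding with Hoechst33342, BioTracker Green Microtubule Cytoskeleton Dye, MitoTracker Red and Annexin V Alexa Fluor 680, then imaged on a CQ1 microscope at 37°C and 5% CO2 after compound addition. CellPathfinder machine-learning gating split cells into Hoechst high-intensity objects or normal cells. Normal cells were split into healthy, pyknosed or fragmented nuclei, and pyknosed cells into mitotic or apoptotic. Tubulin, mitochondrial-mass and membrane-permeability phenotypes are per cents of healthy-nucleus cells.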
# [1] = 12 h, 1 µM, compound concentration 1 uM, replicate 1
# [2] = 12 h, 1 µM, compound concentration 1 uM, replicate 2
# [3] = 12 h, 10 µM, compound concentration 10 uM, replicate 1
# [4] = 12 h, 10 µM, compound concentration 10 uM, replicate 2
# [5] = 24 h, 1 µM, compound concentration 1 uM, replicate 1
# [6] = 24 h, 1 µM, compound concentration 1 uM, replicate 2
# [7] = 24 h, 10 µM, compound concentration 10 uM, replicate 1
# [8] = 24 h, 10 µM, compound concentration 10 uM, replicate 2
# [9] = 48 h, 10 µM, compound concentration 10 uM, replicate 1
# [10] = 48 h, 10 µM, compound concentration 10 uM, replicate 2
# [11] = 48 h, 1 µM, compound concentration 1 uM, replicate 1
# [12] = 48 h, 1 µM, compound concentration 1 uM, replicate 2
structure (smiles),measurement,setting,value
CNC(=O)c1nn(C)c2c1C(C)(C)Cc1cnc(Nc3ccc(N4CCN(C)CC4)cc3)nc1-2 [MILCICLIB],Population Apoptotic (%),[1],28%
same,Population Fragmented Nuclei (%),[1],17%
same,Population Healthy Nuclei (%),[1],41%
same,Population Hoechst High Intensity Objects (%),[1],21%
same,Population Membrane Permeable-Phenotype (%),[1],9%
same,Population Mitochondria Different-Phenotype (%),[1],25%
same,Population Mitotic Cells (%),[1],71%
same,Population Normal (%),[1],78%
same,Population Pyknosed Nuclei (%),[1],40%
same,Population Tubulin-Different-Phenotype (%),[1],82%
same,Total Cell Count,[1],581
same,Population Apoptotic (%),[2],23%
same,Population Fragmented Nuclei (%),[2],2%
same,Population Healthy Nuclei (%),[2],83%
same,Population Hoechst High Intensity Objects (%),[2],9%
same,Population Membrane Permeable-Phenotype (%),[2],3%
same,Population Mitochondria Different-Phenotype (%),[2],64%
same,Population Mitotic Cells (%),[2],76%
same,Population Normal (%),[2],90%
same,Population Pyknosed Nuclei (%),[2],14%
same,Population Tubulin-Different-Phenotype (%),[2],98%
same,Total Cell Count,[2],860
same,Population Apoptotic (%),[3],29% and 75% and 67%
same,Population Healthy Nuclei (%),[3],36% and 49%
same,Population Hoechst High Intensity Objects (%),[3],18% and 11% and 13%
same,Population Mitochondria Different-Phenotype (%),[3],39% and 100% and 98%
same,Population Mitotic Cells (%),[3],70% and 24% and 32%
same,Population Normal (%),[3],81% and 88% and 86%
same,Population Pyknosed Nuclei (%),[3],38% and 43%
same,Population Tubulin-Different-Phenotype (%),[3],79% and 97%
same,Total Cell Count,[3],581 and 226 and 425
same,Population Fragmented Nuclei (%),[4],6% and 3% and 2%
same,Population Hoechst High Intensity Objects (%),[4],6% and 8% and 9%
same,Population Membrane Permeable-Phenotype (%),[4],12% and 10% and 4%
same,Population Mitochondria Different-Phenotype (%),[4],87% and 90% and 57%
same,Population Mitotic Cells (%),[4],40% and 30% and 79%
same,Population Normal (%),[4],93% and 91% and 90%
same,Population Tubulin-Different-Phenotype (%),[4],91% and 100% and 99%
same,Population Apoptotic (%),[5],43%
same,Population Fragmented Nuclei (%),[5],21%
same,Population Healthy Nuclei (%),[5],33%
same,Population Hoechst High Intensity Objects (%),[5],19%
same,Population Membrane Permeable-Phenotype (%),[5],7%
same,Population Mitochondria Different-Phenotype (%),[5],64%
same,Population Mitotic Cells (%),[5],56%
same,Population Normal (%),[5],80%
same,Population Pyknosed Nuclei (%),[5],45%
same,Population Tubulin-Different-Phenotype (%),[5],78%
same,Total Cell Count,[5],556
same,Population Apoptotic (%),[6],34%
same,Population Fragmented Nuclei (%),[6],2%
same,Population Healthy Nuclei (%),[6],82%
same,Population Hoechst High Intensity Objects (%),[6],9%
same,Population Membrane Permeable-Phenotype (%),[6],2%
same,Population Mitochondria Different-Phenotype (%),[6],81%
same,Population Mitotic Cells (%),[6],65%
same,Population Normal (%),[6],90%
same,Population Pyknosed Nuclei (%),[6],14%
same,Population Tubulin-Different-Phenotype (%),[6],98%
same,Total Cell Count,[6],887
same,Population Apoptotic (%),[7],55% and 82% and 67%
same,Population Healthy Nuclei (%),[7],32% and 22% and 44%
same,Population Hoechst High Intensity Objects (%),[7],19% and 13%
same,Population Membrane Permeable-Phenotype (%),[7],10% and 2%
same,Population Mitochondria Different-Phenotype (%),[7],63% and 100% and 98%
same,Population Mitotic Cells (%),[7],44% and 17% and 32%
same,Population Normal (%),[7],80% and 86%
same,Population Pyknosed Nuclei (%),[7],42% and 69% and 48%
same,Population Tubulin-Different-Phenotype (%),[7],80% and 91%
same,Total Cell Count,[7],565 and 241 and 453
same,Population Fragmented Nuclei (%),[8],6% and 3% and 4%
same,Population Hoechst High Intensity Objects (%),[8],6% and 7%
same,Population Membrane Permeable-Phenotype (%),[8],6% and 4%
same,Population Mitochondria Different-Phenotype (%),[8],92% and 95% and 77%
same,Population Normal (%),[8],93% and 92%
same,Population Tubulin-Different-Phenotype (%),[8],94% and 95% and 98%
same,Population Apoptotic (%),[9],87% and 71%
same,Population Fragmented Nuclei (%),[9],14%
same,Population Healthy Nuclei (%),[9],17% and 42%
same,Population Hoechst High Intensity Objects (%),[9],13% and 11%
same,Population Membrane Permeable-Phenotype (%),[9],0%
same,Population Mitochondria Different-Phenotype (%),[9],100% and 99%
same,Population Mitotic Cells (%),[9],12% and 28%
same,Population Normal (%),[9],86% and 88%
same,Population Pyknosed Nuclei (%),[9],68% and 49%
same,Population Tubulin-Different-Phenotype (%),[9],92%
same,Total Cell Count,[9],263 and 534
same,Population Apoptotic (%),[10],86% and 89%
same,Population Fragmented Nuclei (%),[10],6% and 7%
same,Population Healthy Nuclei (%),[10],21% and 15%
same,Population Hoechst High Intensity Objects (%),[10],12% and 9%
same,Population Membrane Permeable-Phenotype (%),[10],2%
same,Population Mitochondria Different-Phenotype (%),[10],91%
same,Population Mitotic Cells (%),[10],13% and 10%
same,Population Normal (%),[10],87% and 90%
same,Population Pyknosed Nuclei (%),[10],71% and 76%
same,Population Tubulin-Different-Phenotype (%),[10],85% and 70%
same,Total Cell Count,[10],182 and 236
O=C(O)c1ccc2cc(-c3ccc(O)c(C45CC6CC(CC(C6)C4)C5)c3)ccc2c1 [O-DEMETHYLATED ADAPALENE],Population Apoptotic (%),[1],35%
same,Population Fragmented Nuclei (%),[1],6%
same,Population Healthy Nuclei (%),[1],60%
same,Population Hoechst High Intensity Objects (%),[1],5%
same,Population Membrane Permeable-Phenotype (%),[1],1%
same,Population Mitochondria Different-Phenotype (%),[1],70%
same,Population Mitotic Cells (%),[1],64%
same,Population Normal (%),[1],94%
same,Population Pyknosed Nuclei (%),[1],33%
same,Population Tubulin-Different-Phenotype (%),[1],30%
same,Total Cell Count,[1],320
same,Population Apoptotic (%),[2],12%
same,Population Fragmented Nuclei (%),[2],2%
same,Population Healthy Nuclei (%),[2],57%
same,Population Hoechst High Intensity Objects (%),[2],4%
same,Population Membrane Permeable-Phenotype (%),[2],8%
same,Population Mitochondria Different-Phenotype (%),[2],15%
same,Population Mitotic Cells (%),[2],87%
same,Population Normal (%),[2],95%
same,Population Pyknosed Nuclei (%),[2],40%
same,Population Tubulin-Different-Phenotype (%),[2],17%
same,Total Cell Count,[2],214
same,Population Apoptotic (%),[3],53%
same,Population Fragmented Nuclei (%),[3],21%
same,Population Healthy Nuclei (%),[3],33%
same,Population Hoechst High Intensity Objects (%),[3],15%
same,Population Mitochondria Different-Phenotype (%),[3],52%
same,Population Mitotic Cells (%),[3],46%
same,Population Normal (%),[3],84%
same,Population Pyknosed Nuclei (%),[3],45%
same,Population Tubulin-Different-Phenotype (%),[3],14%
same,Total Cell Count,[3],204
same,Population Apoptotic (%),[4],14%
same,Population Fragmented Nuclei (%),[4],8%
same,Population Healthy Nuclei (%),[4],43%
same,Population Hoechst High Intensity Objects (%),[4],5%
same,Population Membrane Permeable-Phenotype (%),[4],3%
same,Population Mitochondria Different-Phenotype (%),[4],6%
same,Population Mitotic Cells (%),[4],85%
same,Population Normal (%),[4],94%
same,Population Pyknosed Nuclei (%),[4],47%
same,Population Tubulin-Different-Phenotype (%),[4],11%
same,Total Cell Count,[4],228
same,Population Apoptotic (%),[5],37%
same,Population Fragmented Nuclei (%),[5],5%
same,Population Hoechst High Intensity Objects (%),[5],5%
same,Population Membrane Permeable-Phenotype (%),[5],6%
same,Population Mitochondria Different-Phenotype (%),[5],44%
same,Population Mitotic Cells (%),[5],62%
same,Population Normal (%),[5],94%
same,Population Pyknosed Nuclei (%),[5],19%
same,Population Tubulin-Different-Phenotype (%),[5],24%
same,Total Cell Count,[5],354
same,Population Apoptotic (%),[6],13%
same,Population Fragmented Nuclei (%),[6],6%
same,Population Healthy Nuclei (%),[6],75%
same,Population Hoechst High Intensity Objects (%),[6],1%
same,Population Membrane Permeable-Phenotype (%),[6],13%
same,Population Mitochondria Different-Phenotype (%),[6],14%
same,Population Mitotic Cells (%),[6],86%
same,Population Normal (%),[6],98%
same,Population Pyknosed Nuclei (%),[6],18%
same,Population Tubulin-Different-Phenotype (%),[6],26%
same,Total Cell Count,[6],257
same,Population Apoptotic (%),[7],52%
same,Population Fragmented Nuclei (%),[7],16%
same,Population Healthy Nuclei (%),[7],43%
same,Population Hoechst High Intensity Objects (%),[7],20%
same,Population Membrane Permeable-Phenotype (%),[7],1%
same,Population Mitochondria Different-Phenotype (%),[7],34%
same,Population Mitotic Cells (%),[7],47%
same,Population Normal (%),[7],79%
same,Population Pyknosed Nuclei (%),[7],40%
same,Population Tubulin-Different-Phenotype (%),[7],14%
same,Total Cell Count,[7],218
same,Population Apoptotic (%),[8],25%
same,Population Fragmented Nuclei (%),[8],11%
same,Population Healthy Nuclei (%),[8],50%
same,Population Hoechst High Intensity Objects (%),[8],11%
same,Population Membrane Permeable-Phenotype (%),[8],4%
same,Population Mitochondria Different-Phenotype (%),[8],17%
same,Population Mitotic Cells (%),[8],75%
same,Population Normal (%),[8],88%
same,Population Pyknosed Nuclei (%),[8],38%
same,Population Tubulin-Different-Phenotype (%),[8],16%
same,Total Cell Count,[8],234
same,Population Apoptotic (%),[11],26%
same,Population Fragmented Nuclei (%),[11],10%
same,Population Hoechst High Intensity Objects (%),[11],6%
same,Population Membrane Permeable-Phenotype (%),[11],2%
same,Population Mitochondria Different-Phenotype (%),[11],13%
same,Population Mitotic Cells (%),[11],73%
same,Population Normal (%),[11],93%
same,Population Tubulin-Different-Phenotype (%),[11],10%
same,Total Cell Count,[11],565
same,Population Apoptotic (%),[12],15%
same,Population Fragmented Nuclei (%),[12],9%
same,Population Healthy Nuclei (%),[12],80%
same,Population Hoechst High Intensity Objects (%),[12],2%
same,Population Membrane Permeable-Phenotype (%),[12],11%
same,Population Mitochondria Different-Phenotype (%),[12],1%
same,Population Mitotic Cells (%),[12],84%
same,Population Normal (%),[12],97%
same,Population Pyknosed Nuclei (%),[12],9%
same,Population Tubulin-Different-Phenotype (%),[12],19%
same,Total Cell Count,[12],390
same,Population Apoptotic (%),[9],51%
same,Population Fragmented Nuclei (%),[9],21%
same,Population Healthy Nuclei (%),[9],30%
same,Population Hoechst High Intensity Objects (%),[9],19%
same,Population Membrane Permeable-Phenotype (%),[9],1%
same,Population Mitochondria Different-Phenotype (%),[9],22%
same,Population Mitotic Cells (%),[9],48%
same,Population Normal (%),[9],80%
same,Population Pyknosed Nuclei (%),[9],48%
same,Population Tubulin-Different-Phenotype (%),[9],16%
same,Total Cell Count,[9],217
same,Population Apoptotic (%),[10],32%
same,Population Fragmented Nuclei (%),[10],12%
same,Population Healthy Nuclei (%),[10],33%
same,Population Hoechst High Intensity Objects (%),[10],9%
same,Population Mitochondria Different-Phenotype (%),[10],2%
same,Population Mitotic Cells (%),[10],67%
same,Population Normal (%),[10],90%
same,Population Pyknosed Nuclei (%),[10],53%
same,Population Tubulin-Different-Phenotype (%),[10],10%
same,Total Cell Count,[10],243
